Calls of active or inactive are those of the source. No cut-off for these calls is given here.
Columns and labels:
[1] = biological target: T1, Toll-like receptor 9 (Mus musculus) (UniProt Q9EQU3); assay: Activation of mouse TLR9 expressed in HEK293 assessed as induction of NF-kappaB activity reporter gene assay; type: cell-based
T1 sequence (whole entry): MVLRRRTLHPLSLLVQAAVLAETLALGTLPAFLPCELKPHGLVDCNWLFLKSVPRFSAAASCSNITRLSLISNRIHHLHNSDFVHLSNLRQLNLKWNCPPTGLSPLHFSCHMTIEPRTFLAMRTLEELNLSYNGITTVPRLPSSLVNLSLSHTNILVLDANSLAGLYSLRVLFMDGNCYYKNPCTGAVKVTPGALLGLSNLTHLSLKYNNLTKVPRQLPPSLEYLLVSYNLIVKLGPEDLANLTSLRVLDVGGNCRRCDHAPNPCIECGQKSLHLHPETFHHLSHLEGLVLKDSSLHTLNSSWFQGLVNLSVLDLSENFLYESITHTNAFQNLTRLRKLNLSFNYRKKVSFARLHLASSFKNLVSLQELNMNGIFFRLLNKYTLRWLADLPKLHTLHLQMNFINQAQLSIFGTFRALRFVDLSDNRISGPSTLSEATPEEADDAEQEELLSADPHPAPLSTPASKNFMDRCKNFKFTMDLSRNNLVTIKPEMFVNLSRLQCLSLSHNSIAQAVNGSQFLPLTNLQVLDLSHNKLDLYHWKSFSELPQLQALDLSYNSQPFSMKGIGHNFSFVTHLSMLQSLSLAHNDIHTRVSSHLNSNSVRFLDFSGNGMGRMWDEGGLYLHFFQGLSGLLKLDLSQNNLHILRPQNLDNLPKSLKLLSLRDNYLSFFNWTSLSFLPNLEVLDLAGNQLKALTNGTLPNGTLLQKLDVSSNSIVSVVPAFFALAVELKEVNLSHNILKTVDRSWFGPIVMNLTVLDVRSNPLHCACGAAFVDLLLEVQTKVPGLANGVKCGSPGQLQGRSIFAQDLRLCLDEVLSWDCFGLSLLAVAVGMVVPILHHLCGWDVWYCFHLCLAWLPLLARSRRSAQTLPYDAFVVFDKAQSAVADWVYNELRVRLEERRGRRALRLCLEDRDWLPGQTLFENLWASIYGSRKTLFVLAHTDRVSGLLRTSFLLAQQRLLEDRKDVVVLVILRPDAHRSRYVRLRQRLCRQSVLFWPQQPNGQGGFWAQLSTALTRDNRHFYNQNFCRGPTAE

[2] = biological target: Toll-like receptor 3 (Homo sapiens) (UniProt O15455); assay: Activation of human TLR3 expressed in HEK293 assessed as induction of NF-kappaB activity reporter gene assay; type: cell-based
Sequence of Toll-like receptor 3 (Homo sapiens) (O15455 whole entry): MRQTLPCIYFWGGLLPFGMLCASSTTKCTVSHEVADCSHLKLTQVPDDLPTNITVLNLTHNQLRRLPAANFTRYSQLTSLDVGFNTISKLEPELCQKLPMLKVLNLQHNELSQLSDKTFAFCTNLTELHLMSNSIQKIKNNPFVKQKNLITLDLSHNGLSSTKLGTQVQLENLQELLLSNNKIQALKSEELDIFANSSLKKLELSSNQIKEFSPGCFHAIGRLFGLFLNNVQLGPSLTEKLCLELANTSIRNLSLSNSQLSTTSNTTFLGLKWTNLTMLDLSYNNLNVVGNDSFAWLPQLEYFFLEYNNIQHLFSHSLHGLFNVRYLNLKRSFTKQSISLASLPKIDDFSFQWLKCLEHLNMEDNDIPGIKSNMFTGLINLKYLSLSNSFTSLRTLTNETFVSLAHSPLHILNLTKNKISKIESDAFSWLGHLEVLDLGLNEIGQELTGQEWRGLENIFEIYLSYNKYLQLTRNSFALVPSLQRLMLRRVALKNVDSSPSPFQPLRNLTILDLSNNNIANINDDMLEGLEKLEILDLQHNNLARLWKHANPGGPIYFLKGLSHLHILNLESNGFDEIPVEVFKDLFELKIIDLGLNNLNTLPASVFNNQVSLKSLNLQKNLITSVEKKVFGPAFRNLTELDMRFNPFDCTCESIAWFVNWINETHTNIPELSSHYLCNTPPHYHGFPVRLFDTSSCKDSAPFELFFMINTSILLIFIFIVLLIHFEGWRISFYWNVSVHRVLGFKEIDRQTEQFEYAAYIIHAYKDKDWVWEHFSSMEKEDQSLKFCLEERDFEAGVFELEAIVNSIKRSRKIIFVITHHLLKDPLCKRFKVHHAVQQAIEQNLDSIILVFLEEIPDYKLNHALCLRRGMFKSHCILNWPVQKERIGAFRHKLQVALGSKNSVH

[3] = Metabolic stability in human serum assessed as full length product remaining after 10 mins by HPLC; type: ADME, cell-free; conditions: read-out: Stability
Summary of the method: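 About 0.5 A260 units compound in 1% human serum in PBS, 37 °C; aliquot taken at 10 min, analysed by anion-exchange HPLC for percent intact full-length product.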

[4] = tested on: PBMC; assay: Immunomodulatory activity in human PBMC assessed as induction of TNFalpha at 100 ug/ml after 24 hrs; type: functional, cell-based
Summary of the method: (§1)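 Human PBMCs plated at 5 × 10^6 cells/mL; compounds dissolved in PBS added at various concentrations, 37 °C for 24 h. Supernatant cytokines/chemokines quantified with human Luminex multiplex kit.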

[5] = tested on: Splenocyte; assay: Immunomodulatory activity in C57BL/6 mouse splenocytes bearing TLR7 receptor assessed as IL6 release at 100 ug/ml after 24 hrs by ELISA; type: functional, cell-based
Summary of the method: (§2)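 C57BL/6 splenocytes in RPMI 1640 with 10% FBS, penicillin/streptomycin, 2 mM L-glutamine, plated at 5 × 10^6 cells/mL; compounds in PBS added, 37 °C for 24 h. Supernatant IL-12 and IL-6 by ELISA; representative of three independent experiments.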

[6] = tested on: PBMC; assay: Immunomodulatory activity in human PBMC assessed as induction of IFN-alpha at 100 ug/ml after 24 hrs
[7] = tested on: Splenocyte; assay: Immunomodulatory activity in C57BL/6 mouse splenocytes bearing TLR7 receptor assessed as IL12 release at 100 ug/ml after 24 hrs by ELISA; type: functional, cell-based; summary of the method: as §2
[8] = biological target: T2, Toll-like receptor 8 (Homo sapiens) (UniProt Q9NR97); assay: Activation of human TLR8 expressed in HEK293XL assessed as fold induction of NF-kappaB activity at 50 ug/ml after 18 hrs by reporter gene assay relative to control
T2 sequence (whole entry): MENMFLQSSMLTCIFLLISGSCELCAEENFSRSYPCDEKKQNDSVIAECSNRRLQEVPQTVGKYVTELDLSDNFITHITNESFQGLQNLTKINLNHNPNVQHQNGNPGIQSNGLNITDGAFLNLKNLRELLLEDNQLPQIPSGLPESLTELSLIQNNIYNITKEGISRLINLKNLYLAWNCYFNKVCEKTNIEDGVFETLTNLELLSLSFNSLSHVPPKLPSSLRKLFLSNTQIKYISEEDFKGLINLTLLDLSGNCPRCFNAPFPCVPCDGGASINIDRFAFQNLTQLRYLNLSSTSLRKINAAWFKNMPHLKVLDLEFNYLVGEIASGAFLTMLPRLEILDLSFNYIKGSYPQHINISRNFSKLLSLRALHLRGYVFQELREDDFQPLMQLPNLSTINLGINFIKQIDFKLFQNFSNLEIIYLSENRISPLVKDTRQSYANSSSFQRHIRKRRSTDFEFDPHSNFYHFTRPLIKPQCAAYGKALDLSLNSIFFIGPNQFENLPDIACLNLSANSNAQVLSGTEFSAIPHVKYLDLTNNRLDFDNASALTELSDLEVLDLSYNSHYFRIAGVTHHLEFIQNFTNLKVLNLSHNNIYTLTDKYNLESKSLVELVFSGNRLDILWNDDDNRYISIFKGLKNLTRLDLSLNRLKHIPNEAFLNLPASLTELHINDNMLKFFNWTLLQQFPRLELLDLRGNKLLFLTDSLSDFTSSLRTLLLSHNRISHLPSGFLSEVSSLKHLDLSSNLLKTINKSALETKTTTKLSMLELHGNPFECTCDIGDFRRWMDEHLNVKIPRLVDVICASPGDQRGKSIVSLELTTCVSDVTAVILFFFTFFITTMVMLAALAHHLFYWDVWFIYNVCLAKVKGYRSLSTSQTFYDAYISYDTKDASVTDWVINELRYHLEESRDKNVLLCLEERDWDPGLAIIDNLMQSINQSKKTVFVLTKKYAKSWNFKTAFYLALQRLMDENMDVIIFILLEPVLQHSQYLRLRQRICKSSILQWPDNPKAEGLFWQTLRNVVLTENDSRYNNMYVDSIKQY
Summary of the method: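 HEK293 cells stably expressing human TLR7 or TLR8, transiently transfected with SEAP reporter plasmid; medium replaced, SIMRA compounds added, 18 h incubation. Supernatant SEAP measured by QuantiBlue; expressed as fold increase in NF-κB activity over PBS control. Tabulated data at 50 μg/mL, representative of three independent experiments.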

[9] = tested on: PBMC; assay: Immunomodulatory activity in human PBMC assessed as induction of IL12 at 100 ug/ml after 24 hrs; type: functional, cell-based; summary of the method: as §1

Activity [1] | Activity [2] | remaining at 10 min [3] [%] | Activity [5] | Activity [7] | fold change (FC) [8] | Compound | Activity [4] [pg/mL] | IFN-alpha [6] [pg/mL] | Activity [9] [pg/mL]
inactive | inactive | 80 | Active | Active | 0.3 | Nc1ccn([C@@H]2O[C@H](COP(=O)(S)O[C@H]3[C@@H](O)[C@H](n4cnc5c(N)ncnc54)O[C@@H]3COP(=O)(S)O[C@H]3[C@@H](O)[C@H](n4ccc5c(=O)[nH]c(N)nc54)O[C@@H]3COP(=O)(S)O[C@H]3[C@@H](O)[C@H](n4ccc(=O)[nH]c4=O)O[C@@H]3COP(=O)(S)O[C@H]3[C@@H](O)[C@H](n4ccc(=O)[nH]c4=O)O[C@@H]3COP(=O)(S)O[C@H]3[C@@H](O)[C@H](n4cnc5c(N)ncnc54)O[C@@H]3COP(=O)(S)O[C@H]3[C@@H](O)[C@H](n4cnc5c(N)ncnc54)O[C@@H]3CO)[C@@H](OP(=O)(S)OC[C@H]3O[C@@H](n4ccc5c(=O)[nH]c(N)nc54)[C@H](O)[C@@H]3OP(=O)(S)OC[C@H]3O[C@@H](n4ccc(N)nc4=O)[C@H](O)[C@@H]3OP(=O)(S)OC[C@H]3O[C@@H](n4ccc(=O)[nH]c4=O)[C@H](O)[C@@H]3OP(=O)(S)OC[C@H]3O[C@@H](n4ccc(=O)[nH]c4=O)[C@H](O)[C@@H]3OP(=O)(S)OCC(O)COP(=O)(S)O[C@H]3[C@@H](O)[C@H](n4ccc(=O)[nH]c4=O)O[C@@H]3COP(=O)(S)O[C@H]3[C@@H](O)[C@H](n4ccc(=O)[nH]c4=O)O[C@@H]3COP(=O)(S)O[C@H]3[C@@H](O)[C@H](n4ccc(N)nc4=O)O[C@@H]3COP(=O)(S)O[C@H]3[C@@H](O)[C@H](n4ccc5c(=O)[nH]c(N)nc54)O[C@@H]3COP(=O)(S)O[C@H]3[C@@H](O)[C@H](n4ccc(N)nc4=O)O[C@@H]3COP(=O)(S)O[C@H]3[C@@H](O)[C@H](n4cnc5c(N)ncnc54)O[C@@H]3COP(=O)(S)O[C@H]3[C@@H](O)[C@H](n4ccc5c(=O)[nH]c(N)nc54)O[C@@H]3COP(=O)(S)O[C@H]3[C@@H](O)[C@H](n4ccc(=O)[nH]c4=O)O[C@@H]3COP(=O)(S)O[C@H]3[C@@H](O)[C@H](n4ccc(=O)[nH]c4=O)O[C@@H]3COP(=O)(S)O[C@H]3[C@@H](O)[C@H](n4cnc5c(N)ncnc54)O[C@@H]3COP(=O)(S)O[C@H]3[C@@H](O)[C@H](n4cnc5c(N)ncnc54)O[C@@H]3CO)[C@H]2O)c(=O)n1 (stereo partly drawn) | 8.8 | 193 | 340
inactive | inactive | 82 | Active | Active | 1 | Nc1ccn([C@@H]2O[C@H](COP(=O)(S)O[C@H]3[C@@H](O)[C@H](n4cnc5c(N)ncnc54)O[C@@H]3COP(=O)(S)O[C@H]3[C@@H](O)[C@H](n4cnc5c(N)ncnc54)O[C@@H]3CO)[C@@H](OP(=O)(S)OC[C@H]3O[C@@H](n4ccc(=O)[nH]c4=O)[C@H](O)[C@@H]3OP(=O)(S)OC[C@H]3O[C@@H](n4ccc(=O)[nH]c4=O)[C@H](O)[C@@H]3OP(=O)(S)OC[C@H]3O[C@@H](n4ccc5c(=O)[nH]c(N)nc54)[C@H](O)[C@@H]3OP(=O)(S)OC[C@H]3O[C@@H](n4cnc5c(N)ncnc54)[C@H](O)[C@@H]3OP(=O)(S)OC[C@H]3O[C@@H](n4ccc5c(=O)[nH]c(N)nc54)[C@H](O)[C@@H]3OP(=O)(S)OC[C@H]3O[C@@H](n4ccc(N)nc4=O)[C@H](O)[C@@H]3OP(=O)(S)OC[C@H]3O[C@@H](n4ccc(=O)[nH]c4=O)[C@H](O)[C@@H]3OP(=O)(S)OC[C@H]3O[C@@H](n4ccc(=O)[nH]c4=O)[C@H](O)[C@@H]3OP(=O)(S)OCC(O)COP(=O)(S)O[C@H]3[C@@H](O)[C@H](n4ccc(=O)[nH]c4=O)O[C@@H]3COP(=O)(S)O[C@H]3[C@@H](O)[C@H](n4ccc(=O)[nH]c4=O)O[C@@H]3COP(=O)(S)O[C@H]3[C@@H](O)[C@H](n4ccc(N)nc4=O)O[C@@H]3COP(=O)(S)O[C@H]3[C@@H](O)[C@H](n4ccc5c(=O)[nH]c(N)nc54)O[C@@H]3COP(=O)(S)O[C@H]3[C@@H](O)[C@H](n4cnc5c(N)ncnc54)O[C@@H]3COP(=O)(S)O[C@H]3[C@@H](O)[C@H](n4ccc5c(=O)[nH]c(N)nc54)O[C@@H]3COP(=O)(S)O[C@H]3[C@@H](O)[C@H](n4ccc(=O)[nH]c4=O)O[C@@H]3COP(=O)(S)O[C@H]3[C@@H](O)[C@H](n4ccc(=O)[nH]c4=O)O[C@@H]3COP(=O)(S)O[C@H]3[C@@H](O)[C@H](n4ccc(N)nc4=O)O[C@@H]3COP(=O)(S)O[C@H]3[C@@H](O)[C@H](n4cnc5c(N)ncnc54)O[C@@H]3COP(=O)(S)O[C@H]3[C@@H](O)[C@H](n4cnc5c(N)ncnc54)O[C@@H]3CO)[C@H]2O)c(=O)n1 (stereo partly drawn) | 74.4 | 106 | 527

From ChEMBL document CHEMBL1154352, “Toll-like receptor 7 selective synthetic oligoribonucleotide agonists: synthesis and structure-activity relationship studies” (J Med Chem, 2009)
